STAT1 act = activators of IFN-gamma induced STAT1 signaling | NIH 3T3 STAT1-luciferase reporter, luminescence; 100% = IFN-gamma alone, no compound | activation (% of control), % at 5.5 µM | hit rate 2.6% among 200,000 | AID 932;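 active means activation above the screen-wide mean activation plus 3 SD, cut at about 130% in these data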
STAT1 blocker = inhibitors of IFN-gamma induced STAT1 signaling. AID 920. NIH 3T3 STAT1-luciferase reporter, luminescence. hit rate 0.35% among 200,000. inhibition, % at 5.5 µM;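 active means inhibition above a set limit, the mean inhibition across all tested compounds plus 3 SD, cut at about 34% in these data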
NF-kB expr up = raises NF-kB expression in human neuronal cells; NF-kB reporter expression; hits give high values; fold change at 12.5 µM; hit rate 1.6% among 190,000; AID 1239; in the data active means fold change above about 3.3
STAT3 act = increases IL-6 driven STAT3 reporter signal. U3A cells, IL-6 STAT3-luciferase reporter, luminescence; 100% = signal with IL-6 EC80 alone. activation (% of control), % at 5.6 µM. hit rate 0.91% among 190,000. AID 871;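 active means activation above the screen-wide mean of compound activation plus 3 SD, cut at about 130% in these data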
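Detection: reporter luminescence signal / Assay system: STAT1-lacking human U3A cells, STAT3 luciferase reporter / Incubation: compound pre-incubation 1 h before IL-6, then 6 h stimulation at 37 °C / Control set: IL-6-only high control / Read-out: % activation relative to IL-6 control / Probe or stimulus: Interleukin-6, 33 ng/mL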
STAT3 blocker = reduces IL-6 driven STAT3 reporter signal. U3A cells, IL-6 STAT3-luciferase reporter, luminescence; host cell line lacks STAT1. inhibition, % at 5.5 µM. hit rate 0.89% among 190,000;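 active means inhibition above the mean inhibition across all screened compounds plus 3 SD, cut at about 44% in these data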
APP 5'UTR act = activates APP 5'UTR luciferase reporter | hit rate 1% among 190,000 | activation, % at 2 µM | SH-SY5Y APP 5'UTR luciferase reporter, luminescence; zero percent = DMSO vehicle wells;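 active means activation above a set limit, based on mean plus 3 SD of controls, cut at about 140% in these data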
Large screens that a line does not name were inactive. Sampled rows, rich in hits. Any-hit rate of the full collection: about 4.9%.

c1ccc(N2CCN(c3ncnc4sc5c(c34)CCC5)CC2)cc1	none
O=C(NC(=S)Nc1ccc2c(c1)OCCO2)c1ccccc1F	STAT1 act 149, NF-kB expr up 7.4, APP 5'UTR act 159
Cn1cc(Br)c(C(=O)NC2C3CC4CC(C3)CC2C4)n1 (configuration not stated)	STAT1 act 147
Nc1ccc(Oc2cccc(Oc3ccc(N)cc3)c2)cc1	STAT1 blocker 39, STAT3 blocker 51
COc1ccc2cc(C(=O)C3CCCN(C(=O)Cc4c(C)noc4C)C3)ccc2c1 (configuration not stated)	none
CCOC(=O)c1cnc(Nc2nc3ccccc3o2)nc1CSC(=S)N(CC)CC	NF-kB expr up 24
Cc1ccn2cc(-c3ccc(NC(=O)c4ccco4)cc3)nc2c1	STAT1 act 135.4, APP 5'UTR act 138.6
O=C(c1ccccc1)c1cnc(Nc2ccc(Cl)c(Cl)c2)s1	none
Cc1cc(C)c2c(=O)cc(C(F)(F)F)oc2n1	none (no result: NF-kB expr up)
COc1cc(OC)cc(C(=O)N[C@H](C(=O)NCc2cccs2)C(C)C)c1	none
O=C(N/C(=C\c1cccc([N+](=O)[O-])c1)C(=O)N1CCOCC1)c1ccc([N+](=O)[O-])cc1	STAT1 act 130.6
O=C1NC(=O)c2cc(NC(=O)C3COc4ccccc4O3)ccc21 (configuration not stated)	none
COc1ccc(CCNC(=O)CSc2ccc(-c3cccs3)nn2)cc1OC	none
CC(=O)c1ccc(Nc2ncnc3c2oc2ccccc23)cc1	STAT1 act 161
Cc1ccc(S(=O)(=O)N2CCN(c3ccc(C(=O)N4CCOCC4)cc3[N+](=O)[O-])CC2)cc1	none
CCCOc1ccc(-c2cn3ccccc3n2)cc1	STAT1 blocker 69, NF-kB expr up 5.6, STAT3 blocker 88
COc1ccc(NC(=S)NNC(=O)Cn2nc(C(F)F)cc2C(F)F)cc1	none
Cc1ccc(S/C=C\C(=O)c2ccccc2)cc1	NF-kB expr up 10, APP 5'UTR act 144
Cc1ccc(/C=C/C(=O)Nc2ncc(C)s2)o1	STAT1 act 147.4
O=C(Nc1ccccc1F)c1ccc([N+](=O)[O-])s1	NF-kB expr up 3.5
Cc1oc(-c2cccs2)nc1CN1CCC(CO)(CCOc2ccccc2)CC1	none
O=C(N/N=C/c1cccs1)c1n[nH]c2c1CCC2	STAT1 act 130
C=CCNc1nc(Nc2ccccc2F)nc(OCC)n1	STAT1 act 142.5
CCCn1c(O)c(C=Nc2ccccc2)sc1=S	STAT1 act 137.7
CCN1CCN(c2ccc(NC(=O)c3ccc(F)cc3)cc2Cl)CC1	none
c1ccc(-c2noc(CC3CCCCC3)n2)cc1	STAT1 act 136
Cc1ccc2c(Cl)c(C(=O)Nc3cc(C)on3)sc2c1	STAT1 act 131.9
COCCSc1ccccc1C(=O)NCc1cccnc1	none
CC(=O)N(c1ccccc1)c1nnc(-c2cnc(C)cn2)s1	NF-kB expr up 3.5, APP 5'UTR act 137
Cc1cc(C)n2nc(C(=O)Nc3ccc4c(c3)CCC4)nc2n1	none
c1ccc(-n2cnc3cc(NCc4ccco4)ccc32)cc1	STAT1 act 147
CC(C)COC(=O)Nc1nnc(Cc2ccccc2)s1	STAT1 act 133.3
O=C(O)c1cccc(N2C(=O)/C(=C/c3ccc([N+](=O)[O-])cc3)C=C2c2ccccc2)c1	STAT1 blocker 39.5, STAT3 blocker 66.3
COc1cccc([C@@H]2Oc3ccc(OC)cc3C(=O)[C@H]2O)c1	NF-kB expr up 5.69, APP 5'UTR act 145.8
O=C1C(=O)N(Cc2ccccc2)C(=O)N1CCN1C(=O)c2ccccc2C1=O	none
COc1ccc(-c2csc(N3CCC(c4ccccc4)C3)n2)cc1 (configuration not stated)	none
Cc1cccnc1NC(=O)Cn1nc([N+](=O)[O-])cc1C	none
CCOC(=O)c1ccc(Nc2ccc([N+](=O)[O-])cn2)cc1	none
COc1cc(C(=O)NNC(=S)Nc2ccc(S(N)(=O)=O)cc2)cc(OC)c1OC	none
Cc1nn(-c2ccccc2)c(N2CCCC2)c1/C=N/NC(=S)Nc1ccccc1F	STAT1 act 129.0
NC(=O)c1sc2nc(-c3ccco3)ccc2c1N	STAT1 act 131
Clc1ccccc1Cn1nnc(-c2ccccc2)n1	STAT1 act 141
Cc1cc(C)cc(NC(=O)/C=C/c2ccc([N+](=O)[O-])s2)c1	none
Cn1c(O)c(N=NC(=O)c2cc(-c3cccs3)nc3ccccc23)c2ccccc21	none
CC(=O)Nc1cc(C(=O)OCC(=O)c2ccc(Cl)cc2Cl)ccc1C	none
CN(C(=O)c1cccs1)c1ccc(OCC(=O)N2CCC(C(N)=O)CC2)cc1	none
CC(=O)N1CCN(S(=O)(=O)c2cccc(C(=O)Nc3nccs3)c2)CC1	STAT1 act 131
Cc1cccc(CSc2ccc(-c3ccco3)nn2)c1	STAT1 act 133.4
CC(=O)/C(=N/Nc1ccc(C)cc1)Sc1nnc(CCc2ccccc2)n1-c1ccccc1	NF-kB expr up 4.39
CCOC(=O)c1ccc(NC(=O)N2CCN(C(=O)c3ccco3)CC2)cc1	none
Nc1ccc(Oc2ccc(Br)cc2)cc1	NF-kB expr up 3.5
CNc1nc(-c2ccc3c(c2)CCN3C(=O)CC(C)(C)C)c(C)s1	none
O=c1[nH]c(N/N=C/c2ccccc2)nc2ccccc12	STAT1 act 145, APP 5'UTR act 140
CC(=O)Nc1ccc(/C=N/N2CCCCC2)cc1	STAT1 act 135
O=C(OCC(=O)c1c[nH]c2ccccc12)c1ccc([N+](=O)[O-])s1	STAT3 act 135.2 (no result: NF-kB expr up)
CCOc1ccc(C(=O)Nc2ccc3c(c2)OCCO3)cc1[N+](=O)[O-]	none
O=C(NNC(=O)c1ccccc1Br)c1ccc(Cl)cc1	none
Cc1cccc(N/C(=N\S(=O)(=O)c2ccccc2)C(F)(F)F)c1	none
Cc1ccc(C(=O)N/N=C/C2=Cc3ccccc3OC2C)cc1 (configuration not stated)	none
Cc1nc(C#N)c(N/N=C/c2c(F)cccc2Cl)o1	none
CC1=C(C(=O)OCC2CCCO2)C(c2coc3ccc(Cl)cc3c2=O)C2=C(CCCC2=O)N1 (configuration not stated)	STAT3 act 134
O=C(Nc1ccc(Cl)c(Cl)c1)Nc1nnc(CSc2ccccc2)s1	none
O=C(Nc1ccc2oc(-c3ccccc3F)nc2c1)c1ncn[nH]1	STAT1 act 136.5, NF-kB expr up 5.35, APP 5'UTR act 137.5
COc1ccc(-c2cc(C(F)(F)F)c(C#N)c(SCC(=O)Nc3nc(C)co3)n2)cc1	none
Cc1cc(NC(=O)CSc2nnc(-c3cccnc3)n2Cc2ccccc2)no1	none
COc1ccc(C(=O)NCCn2ccc3ccccc32)cc1	NF-kB expr up 4.05
CN(C)CCNC(=O)c1cc2c(s1)-c1ccccc1OC2	none
CCOC(=O)N1CCN(C(=S)NC(=O)c2ccc(F)c(F)c2)CC1	none

High-throughput results (PubChem BioAssay)
